Target: T1, Aromatic-L-amino-acid decarboxylase (Homo sapiens, UniProt P20711)
T1 sequence (P20711 whole entry): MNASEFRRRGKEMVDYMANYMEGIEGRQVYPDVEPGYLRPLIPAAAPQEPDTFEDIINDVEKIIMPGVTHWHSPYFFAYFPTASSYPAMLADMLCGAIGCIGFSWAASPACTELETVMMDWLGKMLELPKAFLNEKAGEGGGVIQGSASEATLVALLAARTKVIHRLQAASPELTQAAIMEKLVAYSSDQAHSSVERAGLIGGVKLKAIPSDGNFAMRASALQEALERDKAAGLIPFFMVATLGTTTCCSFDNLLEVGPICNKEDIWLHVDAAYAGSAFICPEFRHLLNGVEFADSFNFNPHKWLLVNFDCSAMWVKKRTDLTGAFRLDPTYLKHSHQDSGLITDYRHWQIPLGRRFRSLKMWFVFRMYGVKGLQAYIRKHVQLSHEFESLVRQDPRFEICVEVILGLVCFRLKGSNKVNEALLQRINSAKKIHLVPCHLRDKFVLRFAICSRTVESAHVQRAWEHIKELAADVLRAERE
Test: Inhibition of recombinant human DOPA decarboxylase assessed as inhibition of dopamine production after 30 mins by HPLC method; call rule not given here
Outline: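 Recombinant human enzyme reacted with L-DOPA (1 mM final) and PLP cofactor in pH 6.8 buffer, enzyme […] final, with or without compound, 37 °C for 30 min; stopped by heating at 100 °C for 2 min. Dopamine formed quantified by HPLC, 0.2% formic acid/methanol 9:1 eluent, UV 280 nm. IC50 from dose-response curves, 6 concentrations, each in duplicate.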

Row | Structure (SMILES) | IC50 (read-out: IC50) [µM] | IC50
1 | C[n+]1cc2c3c(ccc2c2ccc4cc5c(cc4c21)OCO5)OCO3 [SANGUINARIUM CHLORIDE] | 200 | 
2 | COc1ccc2c(c[n+](C)c3c4cc5c(cc4ccc23)OCO5)c1OC [CHELERYTHRINE] | 1280 | 
3 | COc1ccc2c(c1)c[n+](C)c1ccc(O)cc21 | 120 | 
4 | COc1ccc2c(c1)c[n+](C)c1ccccc21 | 950 | 
5 | COc1ccc2cc3[n+](cc2c1OC)CCc1cc2c(cc1-3)OCO2 [BERBERINE] |  | Not Active
6 | C[n+]1cc2ccccc2c2ccccc21 | 400 | 
7 | COc1cc2c[n+](C)c3ccc(Cl)cc3c2cc1OC | 1390 | 
8 | CN1Cc2c(ccc3c2OCO3)-c2ccc3cc4c(cc3c21)OCO4 [DIHYDROSANGUINARINE] |  | Not Active

Now from value to molecule, other results behind:

Row | IC50 (read-out: IC50) [µM] | Structure (SMILES) | IC50
9 | 600 | COc1ccc2c(c1)c[n+](C)c1ccc(C)cc21 | 
10 | 930 | COc1ccc2c(c1)c[n+](C)c1ccc(Cl)cc21 | 
11 | 570 | COc1ccc2c(c1)c[n+](C)c1ccc(F)cc21 | 
12 | 1490 | COc1cc2c[n+](C)c3ccc(C)cc3c2cc1OC | 
13 | 190 | COc1ccc2c(c1)c[n+](C)c1ccc(OC)cc21 | 
14 | 1340 | COc1cc2c[n+](C)c3c4cc5c(cc4ccc3c2cc1OC)OCO5 [NITIDINE] | 
15 | 3500 | COc1cc2c[n+](C)c3ccccc3c2cc1OC | 
16 | 2690 | COc1cc2c[n+](C)c3ccc(F)cc3c2cc1OC | 
17 | 1170 | COc1ccc2c(c1)c1cc(OC)c(OC)cc1c[n+]2C | 

Source: ChEMBL document CHEMBL3286121, “Synthesis of 5-methyl phenanthridium derivatives: a new class of human DOPA decarboxylase inhibitors” (Bioorg Med Chem Lett, 2014)
